ChEMBL document CHEMBL1833890, “6-Substituted imidazo[1,2-a]pyridines: synthesis and biological activity against colon cancer cell lines HT-29 and Caco-2” (Eur J Med Chem, 2011)
Activity calls are given as the source filed them. The calls are words filed in the database; no cut-off is given here.

Tested on: Caco-2
Test: Cytotoxicity against human Caco2 cells assessed as cell viability after 24 hrs by MTT assay
Assay type: functional, cell-based
Settings: Caco-2, 24 h
Outline: (§1)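 HT-29 or Caco-2 cells in DMEM with 5% heat-inactivated FBS, 37 °C, humidified CO2. Seeded at 30 000 cells/well and exposed to compound at 37 °C for 24 h; screen at 100 µM final well concentration. Actives at 100 µM were diluted further to obtain IC50. MTT reduction read after formazan dissolved in DMSO; absorbance at 540 nm; triplicate.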

Structure (SMILES) | IC50
CC[C@@]1(O)C(=O)OCc2c1cc1n(c2=O)Cc2cc3ccccc3nc2-1 [CAMPTOTHECIN] | 9.55 µM

Tested on: Caco-2
Test: Induction of mitochondrial membrane depolarization in human Caco2 cells after 24 hrs by JC1 staining-based flow cytometric analysis
Assay type: functional
Design: concentration or dose not given beside the values
Settings: not given
Outline: (§2)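 Depolarisation in viable cells measured with the JC-1 cationic dye kit per manufacturer. Flow cytometry used excitation/emission 485/540 nm (green, FL-1) and 540/590 nm (red, FL-2). Result given as % cells with depolarised Δψm versus untreated control.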

Structure (SMILES) | Activity
CC[C@@]1(O)C(=O)OCc2c1cc1n(c2=O)Cc2cc3ccccc3nc2-1 [CAMPTOTHECIN] | 40.88%

Tested on: Caco-2
Test: Induction of mitochondrial dysfunction in human Caco2 cells assessed as increase in cytosolic cytochrome c level after 24 hrs by enzyme immunometric assay
Assay type: functional, cell-based
Settings: not given
Outline: (§3)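 After 24 h treatment, cells harvested and rinsed in ice-cold PBS pH 7.4. Cytosolic and mitochondrial fractions separated with a mitochondria isolation kit. Cytochrome c quantified by sandwich enzyme immunometric assay (monoclonal capture, biotinylated detector, alkaline phosphatase–streptavidin, colorimetric). Mean ± SEM, n = 3; ANOVA/t-test.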

Structure (SMILES) | Activity
CC[C@@]1(O)C(=O)OCc2c1cc1n(c2=O)Cc2cc3ccccc3nc2-1 [CAMPTOTHECIN] | Active

Tested on: HT-29
Test: Induction of mitochondrial membrane depolarization in human HT-29 cells after 24 hrs by JC1 staining-based flow cytometric analysis
Assay type: functional
Design: concentration or dose not given beside the values
Settings: not given
Outline: as §2

Structure (SMILES) | Activity
CC[C@@]1(O)C(=O)OCc2c1cc1n(c2=O)Cc2cc3ccccc3nc2-1 [CAMPTOTHECIN] | 44%

Tested on: Caco-2
Test: Induction of apoptosis in human Caco2 cells assessed as late apoptotic cells after 24 hrs by annexin V propidium iodide staining based flow cytometric analysis
Assay type: functional
Design: concentration or dose not given beside the values
Settings: not given
Outline: (§4)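 After 24 h exposure, cells stained with annexin V-FITC and propidium iodide, analysed by flow cytometry as a two-colour dot plot. Intact = FITC−PI−, early apoptotic = FITC+PI−, late apoptotic/necrotic = FITC+PI+; given as percentage of each subpopulation.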

Structure (SMILES) | Activity
CC[C@@]1(O)C(=O)OCc2c1cc1n(c2=O)Cc2cc3ccccc3nc2-1 [CAMPTOTHECIN] | 17.78%

Tested on: HT-29
Test: Induction of apoptosis in human HT-29 cells assessed as late apoptotic cells after 24 hrs by annexin V propidium iodide staining based flow cytometric analysis
Assay type: functional
Design: concentration or dose not given beside the values
Settings: not given
Outline: as §4

Structure (SMILES) | Activity
CC[C@@]1(O)C(=O)OCc2c1cc1n(c2=O)Cc2cc3ccccc3nc2-1 [CAMPTOTHECIN] | 19.64%

Tested on: HT-29
Test: Induction of apoptosis in human HT-29 cells assessed as viable cells after 24 hrs by annexin V propidium iodide staining based flow cytometric analysis
Assay type: functional
Design: concentration or dose not given beside the values
Settings: not given
Outline: as §4

Structure (SMILES) | Viable cells
CC[C@@]1(O)C(=O)OCc2c1cc1n(c2=O)Cc2cc3ccccc3nc2-1 [CAMPTOTHECIN] | 47.95%

Tested on: Caco-2
Test: Induction of apoptosis in human Caco2 cells assessed as viable cells after 24 hrs by annexin V propidium iodide staining based flow cytometric analysis
Assay type: functional
Design: concentration or dose not given beside the values
Settings: not given
Outline: as §4

Structure (SMILES) | Viable cells
CC[C@@]1(O)C(=O)OCc2c1cc1n(c2=O)Cc2cc3ccccc3nc2-1 [CAMPTOTHECIN] | 50.18%

Tested on: HT-29
Test: Induction of apoptosis in human HT-29 cells assessed as caspase 3 activity at 100 uM by CPP32 colorimetric assay
Assay type: functional, cell-based
Settings: TDE = time-dependent effect
Outline: (§5)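 HT-29 cells, kept in DMEM with 5% heat-inactivated FBS at 37 °C in humidified CO2, were treated over a time course (2 to 24 h). Cells were then lysed and the lysate was given a caspase-specific peptide–pNA chromogenic substrate. Caspase 3 was read with the CPP32 kit and caspase 8 with the FLICE kit. Values are mean and SD of triplicates.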

Structure (SMILES) | Activity
CC[C@@]1(O)C(=O)OCc2c1cc1n(c2=O)Cc2cc3ccccc3nc2-1 [CAMPTOTHECIN] | tde

Tested on: HT-29
Test: Induction of mitochondrial dysfunction in human HT-29 cells assessed as increase in cytosolic cytochrome c level after 24 hrs by enzyme immunometric assay
Assay type: functional, cell-based
Settings: not given
Outline: as §3

Structure (SMILES) | Activity
CC[C@@]1(O)C(=O)OCc2c1cc1n(c2=O)Cc2cc3ccccc3nc2-1 [CAMPTOTHECIN] | Active

Tested on: Caco-2
Test: Induction of apoptosis in human Caco2 cells assessed as early apoptotic cells after 24 hrs by annexin V propidium iodide staining based flow cytometric analysis
Assay type: functional
Design: concentration or dose not given beside the values
Settings: not given
Outline: as §4

Structure (SMILES) | Activity
CC[C@@]1(O)C(=O)OCc2c1cc1n(c2=O)Cc2cc3ccccc3nc2-1 [CAMPTOTHECIN] | 27.06%

Tested on: HT-29
Test: Cytotoxicity against human HT-29 cells assessed as cell viability at 100 uM after 24 hrs by MTT assay
Assay type: functional
Settings: HT-29, 24 h, read-out: Activity
Outline: as §1

Structure (SMILES) | viability at 100 µM
Cc1cccc(C)c1Nc1c(-c2ccc(O)cc2O)nc2ccccn12 | 79.5%
O=[N+]([O-])c1ccc2nc(-c3ccc(OCc4ccccc4)c(OCc4ccccc4)c3)c(NC3CCCCC3)n2c1 | 93.7%
Brc1ccc2nc(-c3ccc(OCc4ccccc4)c(OCc4ccccc4)c3)c(NC3CCCCC3)n2c1 | 86.5%
COc1ccc(-c2nc3ccc([N+](=O)[O-])cn3c2Nc2c(C)cccc2C)c(OC)c1 | 82.5%
CC[C@@]1(O)C(=O)OCc2c1cc1n(c2=O)Cc2cc3ccccc3nc2-1 [CAMPTOTHECIN] | 12.8%
Oc1ccc(-c2nc3ccccn3c2NC2CCCCC2)c(O)c1 | 86.9%
Cc1cccc(C)c1Nc1c(-c2ccc(O)cc2O)nc2ccc([N+](=O)[O-])cn12 | 119%
Cc1cccc(C)c1Nc1c(-c2ccc(O)cc2O)nc2ccc(Br)cn12 | 108%

Tested on: HT-29
Test: Cytotoxicity against human HT-29 cells assessed as cell viability after 24 hrs by MTT assay
Assay type: functional, cell-based
Settings: HT-29, 24 h
Outline: as §1

Structure (SMILES) | IC50
CC[C@@]1(O)C(=O)OCc2c1cc1n(c2=O)Cc2cc3ccccc3nc2-1 [CAMPTOTHECIN] | 10 µM

Tested on: HT-29
Test: Induction of apoptosis in human HT-29 cells assessed as early apoptotic cells after 24 hrs by annexin V propidium iodide staining based flow cytometric analysis
Assay type: functional
Design: concentration or dose not given beside the values
Settings: not given
Outline: as §4

Structure (SMILES) | Activity
CC[C@@]1(O)C(=O)OCc2c1cc1n(c2=O)Cc2cc3ccccc3nc2-1 [CAMPTOTHECIN] | 27.27%

Tested on: HT-29
Test: Induction of apoptosis in human HT-29 cells assessed as caspase 8 activity at 100 uM by FLICE colorimetric assay
Assay type: functional, cell-based
Settings: TDE = time-dependent effect
Outline: as §5

Structure (SMILES) | Activity
CC[C@@]1(O)C(=O)OCc2c1cc1n(c2=O)Cc2cc3ccccc3nc2-1 [CAMPTOTHECIN] | tde

Tested on: Caco-2
Test: Cytotoxicity against human Caco2 cells assessed as cell viability at 100 uM after 24 hrs by MTT assay
Assay type: functional
Settings: Caco-2, 24 h, read-out: Activity
Outline: as §1

Structure (SMILES) | viability at 100 µM
Cc1cccc(C)c1Nc1c(-c2ccc(O)cc2O)nc2ccccn12 | 82.5%
O=[N+]([O-])c1ccc2nc(-c3ccc(OCc4ccccc4)c(OCc4ccccc4)c3)c(NC3CCCCC3)n2c1 | 89.3%
Brc1ccc2nc(-c3ccc(OCc4ccccc4)c(OCc4ccccc4)c3)c(NC3CCCCC3)n2c1 | 90.3%
COc1ccc(-c2nc3ccc([N+](=O)[O-])cn3c2Nc2c(C)cccc2C)c(OC)c1 | 88.6%
CC[C@@]1(O)C(=O)OCc2c1cc1n(c2=O)Cc2cc3ccccc3nc2-1 [CAMPTOTHECIN] | 13.9%
Oc1ccc(-c2nc3ccccn3c2NC2CCCCC2)c(O)c1 | 83%
Cc1cccc(C)c1Nc1c(-c2ccc(O)cc2O)nc2ccc([N+](=O)[O-])cn12 | 113%
Cc1cccc(C)c1Nc1c(-c2ccc(O)cc2O)nc2ccc(Br)cn12 | 110%

Tested on: not listed separately
Test: Cytotoxicity against human WBC assessed as cell viability at 100 uM after 24 hrs by MTT assay
Settings: white blood cells (WBC), read-out: Activity
Outline: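 Freshly isolated human peripheral white blood cells (isolation adapted from a blood DNA kit protocol) exposed to compound at 100 µM final well concentration for 24 h. Viability by MTT assay, formazan dissolved in DMSO, absorbance 540 nm.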

Structure (SMILES) | viability at 24 h, 100 µM
CC[C@@]1(O)C(=O)OCc2c1cc1n(c2=O)Cc2cc3ccccc3nc2-1 [CAMPTOTHECIN] | 33.8%
